Measured values from ChEMBL document CHEMBL4715757, “Studies on the inhibition of sphingosine-1-phosphate lyase by stabilized reaction intermediates and stereodefined azido phosphates” (Eur J Med Chem, 2016).

What was measured:
[1] = target: T1, Sphingosine-1-phosphate lyase 1 (Mus musculus, UniProt Q8R0X7); test: Inhibition of mouse liver microsomal S1PL using S1P as substrate incubated for 20 mins by ESI-LC/MS analysis; assay type: microsomes, Microsome
T1 sequence (Q8R0X7 whole entry): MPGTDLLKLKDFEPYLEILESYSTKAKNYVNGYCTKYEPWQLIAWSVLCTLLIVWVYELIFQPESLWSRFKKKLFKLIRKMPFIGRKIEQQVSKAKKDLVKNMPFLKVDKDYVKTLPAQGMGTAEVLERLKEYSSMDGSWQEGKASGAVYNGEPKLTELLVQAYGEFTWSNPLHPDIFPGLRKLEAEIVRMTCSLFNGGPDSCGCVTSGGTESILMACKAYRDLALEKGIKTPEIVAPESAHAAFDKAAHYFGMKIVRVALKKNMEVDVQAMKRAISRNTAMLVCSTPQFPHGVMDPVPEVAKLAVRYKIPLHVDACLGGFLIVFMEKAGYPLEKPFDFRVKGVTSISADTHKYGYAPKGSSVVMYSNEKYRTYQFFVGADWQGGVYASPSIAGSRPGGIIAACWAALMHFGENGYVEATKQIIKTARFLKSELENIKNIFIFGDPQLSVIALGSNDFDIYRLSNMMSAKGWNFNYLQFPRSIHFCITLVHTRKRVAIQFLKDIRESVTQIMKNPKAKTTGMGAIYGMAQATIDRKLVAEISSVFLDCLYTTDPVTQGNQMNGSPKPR

[2] = system: Symbiobacterium thermophilum; test: Inhibition of recombinant full-length wild type Symbiobacterium thermophilum S1PL at 250 uM using RBM13 as fluorogenic substrate incubated for 1 hr relative to control
[3] = target: T2, Sphingosine-1-phosphate lyase 1 (Homo sapiens) (UniProt O95470); test: Inhibition of recombinant human S1PL at 250 uM using RBM13 as fluorogenic substrate incubated for 1 hr relative to control
T2 sequence (whole entry): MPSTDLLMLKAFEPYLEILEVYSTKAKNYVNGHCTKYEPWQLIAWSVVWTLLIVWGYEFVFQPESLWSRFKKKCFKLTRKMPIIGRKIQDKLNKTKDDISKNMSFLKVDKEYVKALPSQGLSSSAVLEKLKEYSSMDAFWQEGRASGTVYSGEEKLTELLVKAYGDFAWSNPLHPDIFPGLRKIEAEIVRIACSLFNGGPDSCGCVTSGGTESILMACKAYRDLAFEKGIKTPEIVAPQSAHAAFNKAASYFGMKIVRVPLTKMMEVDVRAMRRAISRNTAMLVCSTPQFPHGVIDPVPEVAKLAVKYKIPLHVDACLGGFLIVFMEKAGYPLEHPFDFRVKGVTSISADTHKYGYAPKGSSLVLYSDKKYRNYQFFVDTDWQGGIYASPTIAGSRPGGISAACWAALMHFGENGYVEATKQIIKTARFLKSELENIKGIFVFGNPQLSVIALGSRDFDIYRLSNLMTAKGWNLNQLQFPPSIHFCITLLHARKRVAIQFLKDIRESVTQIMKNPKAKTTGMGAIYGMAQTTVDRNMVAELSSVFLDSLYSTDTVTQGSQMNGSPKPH

[4] = target: T3, Sphingosine-1-phosphate lyase 1 (Homo sapiens, UniProt O95470); test: Inhibition of recombinant human S1PL using RBM13 as fluorogenic substrate incubated for 1 hr
T3 sequence (O95470 whole entry): T2 sequence (whole entry)
Outline: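 Recombinant hS1PL at 3 µg/mL final in 100 mM HEPES pH 7.4 with 0.1 mM EDTA, 0.05% Triton X-100, 0.01% Pluronic F127 and 100 µM PLP. RBM13 at 125 µM final; 37 °C for 1 h. MeOH stop, then glycine-NaOH pH 10.6 for 20 min at 37 °C. Umbelliferone fluorescence at 355/460 nm, calibration curve. IC50 from % activity vs log[I].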

[5] = target: T3, Sphingosine-1-phosphate lyase 1; test: Competitive inhibition of human S1PL using varying levels of RBM13 as substrate by Lineweaver-Burk plot analysis
[6] = Inhibition of recombinant full-length wild type Symbiobacterium thermophilum S1PL using RBM13 as fluorogenic substrate incubated for 1 hr
Outline: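 StS1PL, expressed and purified in-house, used at 25 µg/mL final. Buffer: 1 mM potassium phosphate pH 7.2 with 100 mM NaCl, 1 mM EDTA, 1 mM DTT and 10 µM PLP. RBM13 at 125 µM final; 37 °C for 1 h. Stopped with MeOH, then glycine-NaOH pH 10.6 for 20 min at 37 °C. Umbelliferone read at ex/em 355/460 nm against a calibration curve. IC50 fitted from % activity vs log[I].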

Structure (SMILES)	IC50 [1] [µM]	inhibition [2] [%]	inhibition [3] [%]	IC50 [4] [µM]	Ki [5] [µM]	IC50 [6] [µM]
Cc1ncc(COP(=O)(O)O)c(CNCCOP(=O)(O)O)c1O	–	20	20	–	–	–
CCCCCCCCCCCCC/C=C/[C@H](O)[C@@H](COP(=O)(O)O)N=[N+]=[N-]	–	–	–	5.2	5.6	13.8
CCCCCCCCCCCCCCC[C@@H](O)[C@@H](COP(=O)(O)O)N=[N+]=[N-]	–	–	–	28.3	36.7	24.3
CCCCCCCCCCCCC/C=C/[C@@H](O)[C@H](COP(=O)(O)O)NCc1c(COP(=O)(O)O)cnc(C)c1O	–	–	–	89	–	53.4
CCCCCCCCCCCCC/C=C/[C@@H](O)[C@@H](COP(=O)(O)O)N=[N+]=[N-]	–	–	–	22.9	17.5	11.7

Further lines, results first:

IC50 [1] [µM]	inhibition [2] [%]	inhibition [3] [%]	IC50 [4] [µM]	Ki [5] [µM]	IC50 [6] [µM]	Structure (SMILES)
52.4	–	–	–	–	–	CCCCCCCCc1ccc(CCC(N)(CO)CO)cc1 [FINGOLIMOD]
–	–	–	10.1	9.1	12.9	CCCCCCCCCCCCC/C=C/[C@@H](O)[C@H](COP(=O)(O)O)N=[N+]=[N-]
–	–	–	21.8	16.4	27.2	CCCCCCCCCCCCCCC[C@H](O)[C@H](COP(=O)(O)O)N=[N+]=[N-]
–	–	–	25.7	19	25	CCCCCCCCCCCCCCC[C@@H](O)[C@H](COP(=O)(O)O)N=[N+]=[N-]
–	–	–	28.8	20.4	16	CCCCCCCCCCCCC/C=C/[C@H](O)[C@H](COP(=O)(O)O)N=[N+]=[N-]
–	–	–	10.8	6.3	25.7	CCCCCCCCCCCCCCC[C@H](O)[C@@H](COP(=O)(O)O)N=[N+]=[N-]
–	–	–	81.1	–	47	CCCCCCCCCCCCCCC[C@@H](O)[C@H](COP(=O)(O)O)NCc1c(COP(=O)(O)O)cnc(C)c1O
